According to ChEMBL document CHEMBL3286292, “Synthesis and antimicrobial activity of amine linked bis- and tris-heterocycles” (2014):
Calls of active or inactive are those of the source. The calls are words filed in the database; no cut-off is given here.

Assays:
Assay type in all cases: functional
[1] = system: Aspergillus niger; assay: Antifungal activity against Aspergillus niger assessed as growth inhibition after 48 hrs by broth dilution method
Method in brief: (§1)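 Tube broth dilution with nutrient broth as diluent. Compound dilutions were added to fungal cultures and incubated at 28 °C for 48 h. A solvent control without sample was included. MIC was the lowest concentration with no visible growth or turbidity.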

[2] = system: Penicillium chrysogenum; assay: Antifungal activity against Penicillium chrysogenum assessed as growth inhibition after 48 hrs by broth dilution method; method in brief: as §1
[3] = system: Staphylococcus aureus; assay: Antibacterial activity against Staphylococcus aureus assessed as growth inhibition at 25 ug/well after 24 hrs by agar well diffusion method; conditions: for zone of inhibition at 25 µg/disc: read-out: DIZ
Method in brief: (§2)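 Agar well diffusion on […] swabbed with a 24 h broth culture. Samples were dissolved in DMSO and loaded at three per-well amounts into 6 mm wells. Incubation was 37 °C for 24 h, then inhibition zone diameter was read in mm. DMSO served as the negative control. Runs were in duplicate and averaged.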

[4] = system: Staphylococcus aureus; assay: Antibacterial activity against Staphylococcus aureus assessed as growth inhibition at 50 ug/well after 24 hrs by agar well diffusion method; conditions: for zone of inhibition at 50 µg/disc: read-out: DIZ; method in brief: as §2
[5] = system: Staphylococcus aureus; assay: Antibacterial activity against Staphylococcus aureus assessed as growth inhibition at 100 ug/well after 24 hrs by agar well diffusion method; conditions: for zone of inhibition at 100 µg/disc: read-out: DIZ; method in brief: as §2
[6] = system: Bacillus subtilis; assay: Antibacterial activity against Bacillus subtilis assessed as growth inhibition at 25 ug/well after 24 hrs by agar well diffusion method; conditions: for zone of inhibition at 25 µg/disc: read-out: DIZ; method in brief: as §2
[7] = system: Bacillus subtilis; assay: Antibacterial activity against Bacillus subtilis assessed as growth inhibition at 50 ug/well after 24 hrs by agar well diffusion method; conditions: for zone of inhibition at 50 µg/disc: read-out: DIZ; method in brief: as §2
[8] = system: Bacillus subtilis; assay: Antibacterial activity against Bacillus subtilis assessed as growth inhibition at 100 ug/well after 24 hrs by agar well diffusion method; conditions: for zone of inhibition at 100 µg/disc: read-out: DIZ; method in brief: as §2
[9] = system: Pseudomonas aeruginosa; assay: Antibacterial activity against Pseudomonas aeruginosa assessed as growth inhibition at 25 ug/well after 24 hrs by agar well diffusion method; conditions: for zone of inhibition at 25 µg/disc: read-out: DIZ; method in brief: as §2
[10] = system: Pseudomonas aeruginosa; assay: Antibacterial activity against Pseudomonas aeruginosa assessed as growth inhibition at 50 ug/well after 24 hrs by agar well diffusion method; conditions: for zone of inhibition at 50 µg/disc: read-out: DIZ; method in brief: as §2
[11] = system: Pseudomonas aeruginosa; assay: Antibacterial activity against Pseudomonas aeruginosa assessed as growth inhibition at 100 ug/well after 24 hrs by agar well diffusion method; conditions: for zone of inhibition at 100 µg/disc: read-out: DIZ; method in brief: as §2
[12] = system: Klebsiella pneumoniae; assay: Antibacterial activity against Klebsiella pneumoniae assessed as growth inhibition at 25 ug/well after 24 hrs by agar well diffusion method; conditions: for zone of inhibition at 25 µg/disc: read-out: DIZ; method in brief: as §2
[13] = system: Klebsiella pneumoniae; assay: Antibacterial activity against Klebsiella pneumoniae assessed as growth inhibition at 50 ug/well after 24 hrs by agar well diffusion method; conditions: for zone of inhibition at 50 µg/disc: read-out: DIZ; method in brief: as §2
[14] = system: Klebsiella pneumoniae; assay: Antibacterial activity against Klebsiella pneumoniae assessed as growth inhibition at 100 ug/well after 24 hrs by agar well diffusion method; conditions: for zone of inhibition at 100 µg/disc: read-out: DIZ; method in brief: as §2
[15] = system: Aspergillus niger; assay: Antifungal activity against Aspergillus niger assessed as inhibition of spore germination at 25 ug/well after 48 hrs by agar well diffusion method; conditions: for zone of inhibition at 25 µg/disc: read-out: DIZ
Method in brief: (§3)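 Well diffusion using 6 mm bored wells loaded with DMSO solutions at three per-well amounts, with a DMSO negative control. Plates were held at 28 °C for 48 h, then zone of inhibition diameter was measured in mm. Runs were in duplicate and averaged.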

[16] = system: Aspergillus niger; assay: Antifungal activity against Aspergillus niger assessed as inhibition of spore germination at 50 ug/well after 48 hrs by agar well diffusion method; conditions: for zone of inhibition at 50 µg/disc: read-out: DIZ; method in brief: as §3
[17] = system: Staphylococcus aureus; assay: Antibacterial activity against Staphylococcus aureus assessed as growth inhibition after 24 hrs by broth dilution method
Method in brief: (§4)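 Tube broth dilution with fresh nutrient broth as diluent and a 24 h old bacterial culture. Compound dilutions were added to the tubes, which were incubated at 37 °C for 24 h. Solvent control without sample was run in parallel. MIC was the lowest concentration showing no visible turbidity.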

[18] = system: Bacillus subtilis; assay: Antibacterial activity against Bacillus subtilis assessed as growth inhibition after 24 hrs by broth dilution method; method in brief: as §4
[19] = system: Pseudomonas aeruginosa; assay: Antibacterial activity against Pseudomonas aeruginosa assessed as growth inhibition after 24 hrs by broth dilution method; method in brief: as §4
[20] = system: Klebsiella pneumoniae; assay: Antibacterial activity against Klebsiella pneumoniae assessed as growth inhibition after 24 hrs by broth dilution method; method in brief: as §4

SMILES | zone of inhibition at 25 µg/disc [3] [mm] | zone of inhibition at 50 µg/disc [4] [mm] | zone of inhibition at 100 µg/disc [5] [mm] | zone of inhibition at 25 µg/disc [6] [mm] | zone of inhibition at 50 µg/disc [7] [mm] | zone of inhibition at 100 µg/disc [8] [mm] | zone of inhibition at 25 µg/disc [9] [mm] | zone of inhibition at 50 µg/disc [10] [mm] | zone of inhibition at 100 µg/disc [11] [mm] | zone of inhibition at 25 µg/disc [12] [mm] | zone of inhibition at 50 µg/disc [13] [mm] | zone of inhibition at 100 µg/disc [14] [mm] | zone of inhibition at 25 µg/disc [15] [mm] | zone of inhibition at 50 µg/disc [16] [mm] | growth inhibition (GI) [3] | growth inhibition (GI) [9] | growth inhibition (GI) [10] | growth inhibition (GI) [11] | also measured
CC(=O)N1CCN(c2ccc(OCC3COC(Cn4ccnc4)(c4ccc(Cl)cc4Cl)O3)cc2)CC1 (centres undefined) [KETOCONAZOLE] | – | – | – | – | – | – | – | – | – | – | – | – | – | – | – | – | – | – | MIC [1]: 6.25 µg; MIC [2]: 12.5 µg
O=C(N[C@H](CO)[C@H](O)c1ccc([N+](=O)[O-])cc1)C(Cl)Cl [CHLORAMPHENICOL] | 30 | 33 | 35 | 32 | 34 | 38 | 25 | 27 | 30 | 38 | 40 | 42 | 31 | 33 | – | – | – | – | MIC [17]: 6.25 µg; MIC [18]: 6.25 µg; MIC [19]: 6.25 µg; MIC [20]: 12.5 µg
Cc1ccc(-c2c[nH]c(Nc3cc(-c4ccc(C)cc4)n(-c4nc(-c5ccc(C)cc5)cs4)n3)n2)cc1 | 12 | 14 | 17 | 12 | 13 | 16 | 6 | 7 | 10 | 13 | 14 | 17 | 16 | 17 | – | – | – | – | –
NC(=S)N1N=C(Nc2nc(-c3ccc(Cl)cc3)c[nH]2)C[C@@H]1c1ccc(Cl)cc1 | – | – | – | – | – | 6 | – | – | – | – | 6 | 7 | – | – | inactive | inactive | inactive | inactive | growth inhibition (GI) [4]: inactive; growth inhibition (GI) [5]: inactive; growth inhibition (GI) [6]: inactive; growth inhibition (GI) [7]: inactive; growth inhibition (GI) [12]: inactive; growth inhibition (GI) [15]: inactive; zone of inhibition [16]: inactive
Cc1ccc(-c2coc(Nc3cc(-c4ccc(C)cc4)n(-c4nc(-c5ccc(C)cc5)cs4)n3)n2)cc1 | – | 6 | 8 | 6 | 8 | 9 | – | – | – | 6 | 8 | 10 | 6 | 8 | inactive | inactive | inactive | inactive | –
NC(=S)n1nc(Nc2nc(-c3ccc(Cl)cc3)co2)cc1-c1ccc(Cl)cc1 | 15 | 17 | 19 | 15 | 16 | 19 | 8 | 9 | 12 | 16 | 17 | 20 | 10 | 11 | – | – | – | – | –
Cc1ccc(-c2c[nH]c(Nc3cc(-c4ccc(C)cc4)n(C(N)=S)n3)n2)cc1 | 10 | 12 | 14 | 9 | 10 | 13 | – | – | 7 | 10 | 12 | 14 | 14 | 15 | – | inactive | inactive | – | –
NC(=S)N1N=C(Nc2nc(-c3ccc(Cl)cc3)co2)C[C@@H]1c1ccc(Cl)cc1 | – | – | – | – | – | – | – | – | – | – | – | – | – | – | inactive | inactive | inactive | inactive | growth inhibition (GI) [4]: inactive; growth inhibition (GI) [5]: inactive; growth inhibition (GI) [6]: inactive; growth inhibition (GI) [7]: inactive; growth inhibition (GI) [8]: inactive; growth inhibition (GI) [12]: inactive; growth inhibition (GI) [13]: inactive; growth inhibition (GI) [14]: inactive; growth inhibition (GI) [15]: inactive; zone of inhibition [16]: inactive
c1ccc(-c2coc(Nc3cc(-c4ccccc4)n(-c4nc(-c5ccccc5)cs4)n3)n2)cc1 | 8 | 10 | 13 | 8 | 10 | 12 | – | – | 6 | 8 | 10 | 13 | 9 | 10 | – | inactive | inactive | – | –
NC(=S)n1nc(Nc2nc(-c3ccc(Cl)cc3)cs2)cc1-c1ccc(Cl)cc1 | 24 | 26 | 29 | 22 | 25 | 26 | 14 | 16 | 18 | 26 | 28 | 31 | 20 | 22 | – | – | – | – | –
NC(=S)n1nc(Nc2nc(-c3ccccc3)c[nH]2)cc1-c1ccccc1 | 18 | 20 | 23 | 18 | 20 | 22 | 10 | 12 | 14 | 19 | 20 | 24 | 19 | 20 | – | – | – | – | –
NC(=S)N1N=C(Nc2nc(-c3ccccc3)c[nH]2)C[C@@H]1c1ccccc1 | – | – | – | – | – | – | – | – | – | – | – | 6 | – | – | inactive | inactive | inactive | inactive | growth inhibition (GI) [4]: inactive; growth inhibition (GI) [5]: inactive; growth inhibition (GI) [6]: inactive; growth inhibition (GI) [7]: inactive; growth inhibition (GI) [8]: inactive; growth inhibition (GI) [12]: inactive; growth inhibition (GI) [13]: inactive; growth inhibition (GI) [15]: inactive; zone of inhibition [16]: inactive
NC(=S)n1nc(Nc2nc(-c3ccc(Cl)cc3)c[nH]2)cc1-c1ccc(Cl)cc1 | 21 | 23 | 25 | 19 | 21 | 23 | 11 | 13 | 15 | 20 | 22 | 26 | 22 | 24 | – | – | – | – | –
